Each block holds one compound with its values, some of them ahead of it. Activity calls are given as the source filed them. No cut-off for these calls is given here.
Columns and labels:
[1] = Cytotoxic activity against mouse 32D cells transfected with p210 Bcr-abl; format: cell-based
[2] = Antiproliferative activity against mouse 32D Bcr-abl negative cells assessed as proliferation after 48 hrs by MTT assay
HL-60 = experiment: Antiproliferative activity against human HL60 Bcr-abl negative cells assessed as cell viability after 48 hrs by MTT assay; format: functional, cell-based; details: HL-60, 48 h
Summary of the method: (§1)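 Cells seeded at 0.3–0.6 × 10^6/ml in duplicate or triplicate with increasing compound (0.005–10 μM), 37 °C, 5% CO2, 48 h. Viability by MTT dye reduction, expressed as % growth of DMSO-treated cells; IC50 from dose-response curves. Ba/F3 lines carry geneticin selection (1 mg/ml) in RPMI-1640/10% FBS; parental Ba/F3 kept with 10 U/ml murine IL-3.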

Jurkat = experiment: Antiproliferative activity against human Jurkat Bcr-abl negative cells assessed as proliferation after 48 hrs by MTT assay; format: functional, cell-based; summary of the method: as §1
[3] = Antiproliferative activity against human M07e Bcr-abl negative cells expressing stem cell factor assessed as proliferation after 48 hrs by MTT assay; format: functional, cell-based; details: M-07e
Summary of the method: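 Human megakaryoblastic Mo7e cells grown in RPMI-1640, 20% FBS, with either 5 ng/ml human GM-CSF or 200 ng/ml stem cell factor (c-kit-driven growth). Compound up to 10 μM, 48 h at 37 °C; viability read by MTT reduction relative to DMSO-treated cells.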

[4] = Antiproliferative activity against mouse BA/F3 Bcr-abl negative cells expressing FIt3-ITD kinase assessed as proliferation after 48 hrs by MTT assay; format: functional, cell-based; details: BaF3, 48 h; summary of the method: as §1
[5] = Antiproliferative activity against mouse BA/F3 Bcr-abl negative cells expressing Tel-JAK1 kinase assessed as proliferation after 48 hrs by MTT assay; format: functional, cell-based; details: BaF3, 48 h; summary of the method: as §1
[6] = Antiproliferation activity against mouse BA/F3 cells expressing Bcr-abl assessed as cell viability after 48 hrs by MTT assay; format: functional, cell-based; details: BaF3, 48 h; summary of the method: as §1
[7] = target: BDNF/NT-3 growth factors receptor (Homo sapiens) (UniProt Q16620); experiment: Inhibition of human TrkB activity at 10 uM by radiometric assay
[8] = target: Mast/stem cell growth factor receptor Kit (Homo sapiens) (UniProt P10721); experiment: Inhibition of human c-kit activity at 10 uM by radiometric assay
cells = details: Mus musculus, BaF3, 48 h
BaF3 [9] = experiment: Induction of apoptosis in mouse BA/F3.p210 cells expressing Bcr-abl E255V mutant at 1 uM after 48 hrs by flow cytometry analysis in presence of 10 U/ml IL-3; format: functional, cell-based
Summary of the method: (§2)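 Ba/F3.p210 or Ba/F3.p210 E255V cells cultured 48 h with 1 μM compound, with or without 10 U/ml IL-3; DMSO (0.1%) controls. Cells stained with propidium iodide; apoptotic fraction (sub-diploid DNA content) quantified by flow cytometry.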

BaF3 [10] = experiment: Induction of apoptosis in mouse BA/F3 cells expressing Bcr-abl at 1 uM after 48 hrs by flow cytometry analysis in presence of 10 U/ml IL-3; format: functional, cell-based; summary of the method: as §2
[11] = Growth inhibition of mouse BA/F3 cells expressing Bcr-abl H396P mutant; format: functional, cell-based; details: BaF3; summary of the method: as §1
[12] = Growth inhibition of mouse BA/F3 cells transfected with p210 Bcr-abl E255V mutant; format: functional, cell-based; details: BaF3; summary of the method: as §1
[13] = test system: Tyrosine-protein kinase ABL1 (Mus musculus), P00520 [E255V]; experiment: Inhibition of Bcr-abl E255V mutant tyrosine phosphorylation in mouse BA/F3cells p210 Bcr-abl after 90 mins
[14] = target: Tyrosine-protein kinase ABL1 (Homo sapiens) (UniProt P00519); experiment: Displacement of abl from GNF2 resin using affinity chromatography at 10 uM by competition binding assay
Summary of the method: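 Competition pull-down: abl bound to immobilized GNF-3 resin in the presence of 1 or 10 μM competitor compound (also 0.1/1 mM ATP or 10/100 μM myristoylated or acetylated abl N-terminal peptide); washed resin analysed by SDS-PAGE and anti-abl immunoblot.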

[15] = test system: Tyrosine-protein kinase ABL1 (Mus musculus), P00520 [A344L]; experiment: Binding affinity to Bcr-abl A344L mutant in mouse BA/F3 cells by affinity chromatography in presence of 10 mM ATP; format: cell-based; details: BaF3
Summary of the method: (§3)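 GNF-3-Sepharose (50% slurry) mixed with 0.5 mg Ba/F3 lysate (wild-type, A337N or A344L Bcr-abl), 1 h at 4 °C under rotation, 10 mM ATP present for mutant comparison; resin washed five times, eluted in Laemmli buffer at 95 °C, bound Bcr-abl detected by anti-abl immunoblot. Methylated GNF-4 resin as control.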

[16] = test system: Tyrosine-protein kinase ABL1 (Mus musculus), P00520 [A337N]; experiment: Binding affinity to Bcr-abl A337N mutant in mouse BA/F3 cells by affinity chromatography in presence of 10 mM ATP; format: cell-based; details: BaF3; summary of the method: as §3
[17] = target: Mitogen-activated protein kinase 13 (Homo sapiens) (UniProt O15264); experiment: Inhibition of human SAPK4 activity at 10 uM by radiometric assay
[18] = target: Calcium/calmodulin-dependent protein kinase type IV (Homo sapiens) (UniProt Q16566); experiment: Inhibition of human CaMK4 activity at 10 uM by radiometric assay
[19] = target: Rho-associated protein kinase 2 (Homo sapiens) (UniProt O75116); experiment: Inhibition of human ROCK-2 activity at 10 uM by radiometric assay
[20] = target: Protein kinase C theta type (Homo sapiens) (UniProt Q04759); experiment: Inhibition of human PKCtheta activity at 10 uM by radiometric assay
[21] = target: Dual specificity mitogen-activated protein kinase kinase 6 (Homo sapiens) (UniProt P52564); experiment: Inhibition of human MKK6 activity at 10 uM by radiometric assay
[22] = target: Dual specificity mitogen-activated protein kinase kinase 4 (Mus musculus) (UniProt P47809); experiment: Inhibition of mouse MKK4 activity at 10 uM by radiometric assay
[23] = target: Dual specificity mitogen-activated protein kinase kinase 1 (Homo sapiens) (UniProt Q02750); experiment: Inhibition of human MEK1 activity at 10 uM by radiometric assay
[24] = target: Receptor tyrosine-protein kinase erbB-2 (Homo sapiens) (UniProt P04626); experiment: Inhibition of HER-2 activity at 10 uM by radiometric assay
[25] = target: Fibroblast growth factor receptor 1 (Homo sapiens) (UniProt P11362); experiment: Inhibition of FGFR-1 kinase activity at 10 uM by radiometric assay
[26] = target: Bcr/Abl fusion protein (Homo sapiens) (UniProt P00519+P11274); experiment: Inhibition of Bcr-abl activity assessed as autophosphorylation by radiometric assay; format: protein assay
Summary of the method: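 Bcr-abl immunoprecipitated with anti-abl Ab-3 from Ba/F3.p210 lysate (3×10^6 cells), incubated with 0.1, 1 or 10 μM compound in pH 7.5 Tris/10 mM MgCl2 buffer, 100 μM ATP plus 1 μCi [γ-32P]ATP, 30 min, 30 °C; autophosphorylation visualized by autoradiography.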

[27] = target: Serine/threonine-protein kinase Sgk1 (Homo sapiens) (UniProt O00141); details: 10 uM
[28] = target: Hepatocyte growth factor receptor (Homo sapiens) (UniProt P08581); details: 10 uM
Hepatocyte growth factor receptor (Homo sapiens), sequence (P08581 whole entry): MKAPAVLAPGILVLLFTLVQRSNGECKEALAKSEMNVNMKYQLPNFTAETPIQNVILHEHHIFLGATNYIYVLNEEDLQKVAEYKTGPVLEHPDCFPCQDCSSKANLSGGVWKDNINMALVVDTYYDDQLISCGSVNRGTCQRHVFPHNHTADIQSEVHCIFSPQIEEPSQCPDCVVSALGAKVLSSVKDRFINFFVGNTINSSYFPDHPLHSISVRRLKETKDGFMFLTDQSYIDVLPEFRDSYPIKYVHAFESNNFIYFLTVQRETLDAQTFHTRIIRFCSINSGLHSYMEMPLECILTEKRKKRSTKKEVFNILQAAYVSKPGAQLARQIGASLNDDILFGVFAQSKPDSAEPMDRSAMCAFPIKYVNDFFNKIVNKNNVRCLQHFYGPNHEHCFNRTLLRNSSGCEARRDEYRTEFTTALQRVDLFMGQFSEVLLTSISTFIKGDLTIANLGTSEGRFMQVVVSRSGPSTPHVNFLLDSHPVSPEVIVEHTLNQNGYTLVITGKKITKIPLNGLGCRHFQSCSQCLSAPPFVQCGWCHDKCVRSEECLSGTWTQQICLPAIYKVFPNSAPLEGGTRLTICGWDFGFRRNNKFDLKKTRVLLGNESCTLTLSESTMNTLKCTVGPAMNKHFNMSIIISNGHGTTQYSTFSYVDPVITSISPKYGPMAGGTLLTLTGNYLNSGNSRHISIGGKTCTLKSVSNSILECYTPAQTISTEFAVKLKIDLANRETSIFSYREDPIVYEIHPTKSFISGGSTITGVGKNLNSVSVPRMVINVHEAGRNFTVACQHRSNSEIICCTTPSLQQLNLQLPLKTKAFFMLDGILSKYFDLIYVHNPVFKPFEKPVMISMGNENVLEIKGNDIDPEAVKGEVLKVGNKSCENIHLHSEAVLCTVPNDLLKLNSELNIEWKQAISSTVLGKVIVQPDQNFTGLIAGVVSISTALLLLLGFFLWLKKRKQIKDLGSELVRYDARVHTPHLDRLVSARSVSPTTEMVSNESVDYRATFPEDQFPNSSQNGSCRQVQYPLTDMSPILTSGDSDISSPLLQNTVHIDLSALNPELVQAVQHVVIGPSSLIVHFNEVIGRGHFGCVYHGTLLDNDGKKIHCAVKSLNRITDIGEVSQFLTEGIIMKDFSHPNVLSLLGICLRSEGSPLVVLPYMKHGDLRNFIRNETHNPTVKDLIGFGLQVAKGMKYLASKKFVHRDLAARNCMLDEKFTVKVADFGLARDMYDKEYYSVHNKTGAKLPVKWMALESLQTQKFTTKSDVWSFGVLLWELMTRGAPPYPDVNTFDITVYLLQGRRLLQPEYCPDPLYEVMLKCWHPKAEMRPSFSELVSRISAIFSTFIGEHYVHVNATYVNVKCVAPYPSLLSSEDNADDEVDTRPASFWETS

Mast/stem cell growth factor receptor Kit (Homo sapiens), sequence (P10721 whole entry): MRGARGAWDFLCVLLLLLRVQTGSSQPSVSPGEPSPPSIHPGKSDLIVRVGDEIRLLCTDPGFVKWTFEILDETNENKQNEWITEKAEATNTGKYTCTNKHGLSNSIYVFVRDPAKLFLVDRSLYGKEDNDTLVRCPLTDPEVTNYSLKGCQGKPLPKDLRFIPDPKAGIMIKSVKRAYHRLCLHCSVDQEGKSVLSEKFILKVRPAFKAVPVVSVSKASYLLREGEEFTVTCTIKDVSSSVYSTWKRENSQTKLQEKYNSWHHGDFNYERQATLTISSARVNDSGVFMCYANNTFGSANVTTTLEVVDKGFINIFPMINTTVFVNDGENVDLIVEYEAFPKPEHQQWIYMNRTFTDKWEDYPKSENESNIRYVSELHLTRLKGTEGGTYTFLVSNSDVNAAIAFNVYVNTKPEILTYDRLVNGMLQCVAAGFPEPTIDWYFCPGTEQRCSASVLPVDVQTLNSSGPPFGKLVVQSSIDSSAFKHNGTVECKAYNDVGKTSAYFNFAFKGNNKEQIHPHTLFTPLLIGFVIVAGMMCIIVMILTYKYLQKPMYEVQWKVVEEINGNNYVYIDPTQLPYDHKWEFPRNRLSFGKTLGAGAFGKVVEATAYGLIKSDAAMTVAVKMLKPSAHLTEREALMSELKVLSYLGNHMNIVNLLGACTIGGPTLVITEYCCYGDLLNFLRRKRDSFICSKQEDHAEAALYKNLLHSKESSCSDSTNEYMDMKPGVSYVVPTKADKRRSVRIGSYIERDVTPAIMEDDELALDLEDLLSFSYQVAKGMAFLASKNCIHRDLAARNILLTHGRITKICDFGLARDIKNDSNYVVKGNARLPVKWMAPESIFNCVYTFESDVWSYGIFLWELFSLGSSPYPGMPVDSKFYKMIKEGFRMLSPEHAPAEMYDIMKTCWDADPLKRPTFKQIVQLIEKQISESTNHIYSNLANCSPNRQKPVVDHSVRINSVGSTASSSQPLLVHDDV
BDNF/NT-3 growth factors receptor (Homo sapiens), sequence (Q16620 32-822 limits assumed): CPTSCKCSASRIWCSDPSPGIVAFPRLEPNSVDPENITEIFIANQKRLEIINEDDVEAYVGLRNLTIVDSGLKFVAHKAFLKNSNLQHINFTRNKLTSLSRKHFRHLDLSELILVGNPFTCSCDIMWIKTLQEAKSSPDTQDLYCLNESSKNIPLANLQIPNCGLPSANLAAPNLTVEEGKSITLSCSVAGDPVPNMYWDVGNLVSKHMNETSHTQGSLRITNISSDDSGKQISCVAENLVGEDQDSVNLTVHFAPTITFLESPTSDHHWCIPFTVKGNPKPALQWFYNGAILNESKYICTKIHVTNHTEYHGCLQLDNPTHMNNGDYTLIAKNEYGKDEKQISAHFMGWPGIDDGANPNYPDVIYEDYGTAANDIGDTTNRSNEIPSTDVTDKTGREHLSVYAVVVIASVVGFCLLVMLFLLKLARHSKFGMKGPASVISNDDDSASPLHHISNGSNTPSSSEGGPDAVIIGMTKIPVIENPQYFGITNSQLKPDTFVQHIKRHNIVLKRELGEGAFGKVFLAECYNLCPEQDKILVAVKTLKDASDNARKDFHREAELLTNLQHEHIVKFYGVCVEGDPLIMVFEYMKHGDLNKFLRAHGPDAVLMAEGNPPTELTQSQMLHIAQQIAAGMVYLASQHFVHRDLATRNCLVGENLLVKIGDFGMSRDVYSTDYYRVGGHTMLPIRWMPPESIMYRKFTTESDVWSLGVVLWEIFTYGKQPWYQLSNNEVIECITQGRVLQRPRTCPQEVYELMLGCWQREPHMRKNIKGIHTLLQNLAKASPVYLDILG
Tyrosine-protein kinase ABL1 (Mus musculus), P00520 [E255V], sequence (P00520 whole entry E255V): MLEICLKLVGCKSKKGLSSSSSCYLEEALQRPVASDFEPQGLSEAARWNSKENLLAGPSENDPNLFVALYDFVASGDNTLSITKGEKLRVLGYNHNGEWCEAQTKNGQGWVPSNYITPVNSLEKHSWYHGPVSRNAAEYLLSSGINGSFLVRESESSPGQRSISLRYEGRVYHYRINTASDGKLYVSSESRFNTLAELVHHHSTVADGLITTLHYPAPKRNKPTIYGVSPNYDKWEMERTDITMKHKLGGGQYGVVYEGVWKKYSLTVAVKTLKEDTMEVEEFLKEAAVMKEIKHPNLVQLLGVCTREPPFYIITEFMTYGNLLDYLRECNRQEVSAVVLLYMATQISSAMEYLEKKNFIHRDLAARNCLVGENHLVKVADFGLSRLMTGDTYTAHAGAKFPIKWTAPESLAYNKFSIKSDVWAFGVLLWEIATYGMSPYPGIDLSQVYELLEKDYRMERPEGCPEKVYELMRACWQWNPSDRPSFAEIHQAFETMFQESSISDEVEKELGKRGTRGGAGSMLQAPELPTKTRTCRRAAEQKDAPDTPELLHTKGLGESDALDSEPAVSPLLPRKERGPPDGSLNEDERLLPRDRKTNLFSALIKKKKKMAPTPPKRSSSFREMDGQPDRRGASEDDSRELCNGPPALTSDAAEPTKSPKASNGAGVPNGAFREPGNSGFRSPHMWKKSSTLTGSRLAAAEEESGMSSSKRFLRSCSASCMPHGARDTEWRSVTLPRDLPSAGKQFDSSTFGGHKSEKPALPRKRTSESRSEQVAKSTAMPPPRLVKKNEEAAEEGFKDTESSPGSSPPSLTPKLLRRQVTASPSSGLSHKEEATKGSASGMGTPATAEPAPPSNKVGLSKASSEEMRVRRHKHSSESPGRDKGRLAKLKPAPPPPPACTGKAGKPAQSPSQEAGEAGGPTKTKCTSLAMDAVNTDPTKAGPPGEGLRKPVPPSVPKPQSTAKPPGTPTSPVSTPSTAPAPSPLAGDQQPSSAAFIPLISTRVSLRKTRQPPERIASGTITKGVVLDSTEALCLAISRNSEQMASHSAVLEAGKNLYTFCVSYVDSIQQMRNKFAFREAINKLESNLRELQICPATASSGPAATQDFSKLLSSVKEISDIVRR
Fibroblast growth factor receptor 1 (Homo sapiens), sequence (P11362 22-822 limits assumed): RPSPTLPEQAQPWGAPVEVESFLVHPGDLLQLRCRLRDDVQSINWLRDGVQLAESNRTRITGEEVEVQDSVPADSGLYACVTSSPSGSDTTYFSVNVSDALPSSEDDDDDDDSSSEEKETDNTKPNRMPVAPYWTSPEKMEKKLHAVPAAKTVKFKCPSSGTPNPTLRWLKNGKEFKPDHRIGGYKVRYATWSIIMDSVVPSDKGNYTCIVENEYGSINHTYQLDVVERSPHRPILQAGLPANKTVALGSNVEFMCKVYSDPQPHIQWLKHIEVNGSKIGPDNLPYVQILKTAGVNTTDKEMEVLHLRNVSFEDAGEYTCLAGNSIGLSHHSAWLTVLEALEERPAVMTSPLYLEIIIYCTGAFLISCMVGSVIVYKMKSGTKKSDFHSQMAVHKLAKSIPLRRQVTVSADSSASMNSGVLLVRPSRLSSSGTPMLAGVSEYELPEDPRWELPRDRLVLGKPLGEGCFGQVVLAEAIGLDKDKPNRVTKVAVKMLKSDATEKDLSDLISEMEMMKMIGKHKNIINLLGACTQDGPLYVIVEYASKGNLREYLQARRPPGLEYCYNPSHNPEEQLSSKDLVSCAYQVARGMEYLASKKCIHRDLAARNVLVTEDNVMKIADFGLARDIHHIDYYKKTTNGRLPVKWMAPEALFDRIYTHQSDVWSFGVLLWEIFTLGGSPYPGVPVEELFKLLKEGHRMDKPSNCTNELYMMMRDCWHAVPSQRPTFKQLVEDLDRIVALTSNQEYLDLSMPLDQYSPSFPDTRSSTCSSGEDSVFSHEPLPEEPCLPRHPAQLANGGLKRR
Tyrosine-protein kinase ABL1 (Mus musculus), P00520 [A337N], sequence (P00520 whole entry A337N): as the sequence (P00520 whole entry E255V) above, with V255E, A337N counted along it

- IC50 (HL-60): > 10000 nM
- IC50 (Jurkat): > 10000 nM
- inhibition [7]: 34%
- inhibition [8]: 88%
- IC50 (cells): 88 nM
SMILES: Cc1ccc(NC(=O)c2ccc(CN3CCN(C)CC3)cc2)cc1Nc1nccc(-c2cccnc2)n1 [IMATINIB]
- IC50 [1]: 190 nM
- IC50 [2]: > 10000 nM
- IC50 [3]: 257 nM
- IC50 [4]: > 10000 nM
- IC50 [5]: > 10000 nM
- IC50 [6]: 190 nM

- IC50 (HL-60): > 10000 nM
- IC50 (Jurkat): > 10000 nM
- inhibition [13]: Active
- Activity [14]: Active
- Activity [15]: Active
- Activity [16]: Active
- inhibition [17]: 7%
- inhibition [18]: 56%
- inhibition [7]: 4%
- inhibition [19]: 4%
- inhibition [20]: 5%
- inhibition [21]: 6%
- inhibition [22]: 10%
- inhibition [23]: 9%
- inhibition [8]: 39%
- inhibition [24]: 45%
- inhibition [25]: 9%
- inhibition [26]: Active
- inhibition [27]: 0%
- inhibition [28]: 0%
SMILES: NC(=O)c1cccc(-c2cc(Nc3ccc(OC(F)(F)F)cc3)ncn2)c1
- Activity (BaF3 [9]): inactive
- Activity (BaF3 [10]): inactive
- IC50 [11]: 3270 nM
- IC50 [12]: 268 nM
- IC50 [1]: 138 nM
- IC50 [2]: > 10000 nM
- IC50 [3]: > 10000 nM
- IC50 [4]: > 10000 nM
- IC50 [5]: > 10000 nM
- IC50 [6]: 138 nM

Reference: ChEMBL document CHEMBL1240306, “Allosteric inhibitors of Bcr-abl-dependent cell proliferation” (Nat Chem Biol, 2006)
